Reference: ChEMBL document CHEMBL1126774, “Synthesis and antiviral activity of novel 5-(1-azido-2-haloethyl) and 5-(1-azido-, amino-, or methoxyethyl) analogs of 2'-deoxyuridine” (J Med Chem, 1993)

Experiments:
[1] = Inhibitory concentration of the drug against the cytopathic effect for E-377 strain of herpes simplex virus-1 (HSV-1) in human HFF cells; format: functional, cell-based
Procedure, shortened: (§1)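 HFF CPE assay: low-passage cells seeded 24 h before in MEM + 10% FBS, switched to MEM + 2% FBS. Drug added in triplicate, serially diluted 1:5, plus HSV-1 or HSV-2 at 1000 PFU/well; 3 days at 37 °C in CO2. Staining with 0.1% crystal violet, read at 620 nm. Value is concentration (µM) reducing CPE by 50%.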

[2] = Inhibitory concentration of the drug against the cytopathic effect for MS strain of herpes simplex virus-2 (HSV-2) in human HFF cells; format: functional, cell-based; procedure, shortened: as §1
[3] = Inhibitory concentration of the drug against the cytopathic effect for ellen strain of […] in human HFF cells; format: functional, cell-based
[4] = organism: Homo sapiens; test: Concentration of the drug required to reduce the proliferation of human foreskin fibroblast cells; format: functional
Procedure, shortened: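 HFF cells seeded 24 h before in MEM + 10% FBS; drugs serially diluted 1:5 in MEM + 10% FBS over 100 µg/mL to 0.03 µg/mL, 72 h at 37 °C in CO2; cells trypsinized and counted on a Coulter counter; value is concentration (µM) reducing proliferation to 50% of untreated controls.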

[5] = organism: Homo sapiens; test: Concentration of the drug required to reduce the uptake of neural red stain by uninfected cell monolayers (HFF); format: functional
Procedure, shortened: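 HFF cells plated 24 h before assay at 2.5×10^4 cells/well; drug added in 1:5 serial dilution, incubated 7 days at 37 °C in CO2; 0.01% neutral red in DPBS 1 h, washed, dye extracted with 50% EtOH/1% acetic acid, OD 550 nm; value is concentration (µM) reducing uptake to 50% of untreated uninfected controls.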

[6] = tested on: Raji; test: Inhibitory concentration of the drug against the antigen production against P3HR-1 strain of epstein barr virus-2 (EBV) in Raji cells; format: functional, cell-based; conditions: Homo sapiens
Procedure, shortened: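 Raji cells infected with EBV P3HR-1; drug added after adsorption (45 min, 37 °C) and washing, then 2 days in complete medium. Cells counted, smears stained with monoclonal antibodies to early antigen components and VCA plus fluorescent detection; positive cells counted. Value is concentration (µM) reducing antigen production to 50% of untreated infected controls.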

[7] = tested on: Human cytomegalovirus (Human herpesvirus 5); test: Inhibitory concentration of the drug against the cytopathic effect for AD169 strain of human cytomegalovirus (HCMV) in human HFF cells

| SMILES | EC50 [1] | EC50 [2] | EC50 [3] | EC50 [6] | EC50 [7] | IC50 [4] | IC50 [5] |
| --- | --- | --- | --- | --- | --- | --- | --- |
| Nc1nc2c(ncn2COCCO)c(=O)[nH]1 [ACYCLOVIR] | 0.04 µM | 0.09 µM |  | 2.9 µM |  | > 440 µM | > 440 µM |
| Nc1nc2c(ncn2COC(CO)CO)c(=O)[nH]1 [GANCICLOVIR] |  |  |  |  | 0.5 µM | 168 µM | > 390 µM |
| [N-]=[N+]=NC(CCl)c1cn([C@H]2C[C@H](O)[C@@H](CO)O2)c(=O)[nH]c1=O (stereo partly specified) | 0.06 µM | 6.6 µM | 4.5 µM | 11.1 µM | > 150 µM | > 300 µM | > 150 µM |
| [N-]=[N+]=NC(CBr)c1cn([C@H]2C[C@H](O)[C@@H](CO)O2)c(=O)[nH]c1=O (stereo partly specified) | 6.4 µM | 2.9 µM | 4 µM | 9.3 µM | > 130 µM | 91 µM | > 130 µM |

The next lines start with results.

| EC50 [1] | EC50 [2] | EC50 [3] | EC50 [6] | EC50 [7] | SMILES | IC50 [4] | IC50 [5] |
| --- | --- | --- | --- | --- | --- | --- | --- |
| 0.5 µM | 13.2 µM | 12.3 µM | 4 µM | > 118 µM | [N-]=[N+]=NC(CI)c1cn([C@H]2C[C@H](O)[C@@H](CO)O2)c(=O)[nH]c1=O (stereo partly specified) | 76 µM | > 118 µM |
| > 170 µM | > 170 µM | > 67 µM |  | > 170 µM | CC(N=[N+]=[N-])c1cn([C@H]2C[C@H](O)[C@@H](CO)O2)c(=O)[nH]c1=O (stereo partly specified) | 81 µM | > 170 µM |
| 1.7 µM | 1 µM | > 87 µM |  | 5.9 µM | COC(C)c1cn([C@H]2C[C@H](O)[C@@H](CO)O2)c(=O)[nH]c1=O (stereo partly specified) | 330 µM | > 175 µM |
| > 100 µM | > 100 µM | > 250 µM | 44.6 µM | > 125 µM | CC(N)c1cn([C@H]2C[C@H](O)[C@@H](CO)O2)c(=O)[nH]c1=O (stereo partly specified) | > 250 µM | > 125 µM |
| 0.6 µM | 1.5 µM | 66.4 µM | 12.1 µM | 0.9 µM | CCc1cn([C@H]2C[C@H](O)[C@@H](CO)O2)c(=O)[nH]c1=O [EDOXUDINE] | 115 µM | > 195 µM |
| 0.02 µM | 2.21 µM | 0.01 µM |  | 24.8 µM | O=c1[nH]c(=O)n([C@H]2C[C@H](O)[C@@H](CO)O2)cc1/C=C/I | 4.4 µM | 86 µM |
